Test results reported in ChEMBL document CHEMBL1130250, “NAcSDKP analogues resistant to angiotensin-converting enzyme” (J Med Chem, 1997).
Peptide text beside a SMILES is read from it. * marks the point of attachment. Pyrrolidide = C1CCN(*)C1

Assays:
[1] = target: T1, Angiotensin-converting enzyme (Oryctolagus cuniculus) (UniProt P12822); assay: In vitro stability of compound (0.5 uM) to inhibit NAcSDKP hydrolysis by rabbit lung Angiotensin I converting enzyme after 30 minutes incubation
T1 sequence (whole entry): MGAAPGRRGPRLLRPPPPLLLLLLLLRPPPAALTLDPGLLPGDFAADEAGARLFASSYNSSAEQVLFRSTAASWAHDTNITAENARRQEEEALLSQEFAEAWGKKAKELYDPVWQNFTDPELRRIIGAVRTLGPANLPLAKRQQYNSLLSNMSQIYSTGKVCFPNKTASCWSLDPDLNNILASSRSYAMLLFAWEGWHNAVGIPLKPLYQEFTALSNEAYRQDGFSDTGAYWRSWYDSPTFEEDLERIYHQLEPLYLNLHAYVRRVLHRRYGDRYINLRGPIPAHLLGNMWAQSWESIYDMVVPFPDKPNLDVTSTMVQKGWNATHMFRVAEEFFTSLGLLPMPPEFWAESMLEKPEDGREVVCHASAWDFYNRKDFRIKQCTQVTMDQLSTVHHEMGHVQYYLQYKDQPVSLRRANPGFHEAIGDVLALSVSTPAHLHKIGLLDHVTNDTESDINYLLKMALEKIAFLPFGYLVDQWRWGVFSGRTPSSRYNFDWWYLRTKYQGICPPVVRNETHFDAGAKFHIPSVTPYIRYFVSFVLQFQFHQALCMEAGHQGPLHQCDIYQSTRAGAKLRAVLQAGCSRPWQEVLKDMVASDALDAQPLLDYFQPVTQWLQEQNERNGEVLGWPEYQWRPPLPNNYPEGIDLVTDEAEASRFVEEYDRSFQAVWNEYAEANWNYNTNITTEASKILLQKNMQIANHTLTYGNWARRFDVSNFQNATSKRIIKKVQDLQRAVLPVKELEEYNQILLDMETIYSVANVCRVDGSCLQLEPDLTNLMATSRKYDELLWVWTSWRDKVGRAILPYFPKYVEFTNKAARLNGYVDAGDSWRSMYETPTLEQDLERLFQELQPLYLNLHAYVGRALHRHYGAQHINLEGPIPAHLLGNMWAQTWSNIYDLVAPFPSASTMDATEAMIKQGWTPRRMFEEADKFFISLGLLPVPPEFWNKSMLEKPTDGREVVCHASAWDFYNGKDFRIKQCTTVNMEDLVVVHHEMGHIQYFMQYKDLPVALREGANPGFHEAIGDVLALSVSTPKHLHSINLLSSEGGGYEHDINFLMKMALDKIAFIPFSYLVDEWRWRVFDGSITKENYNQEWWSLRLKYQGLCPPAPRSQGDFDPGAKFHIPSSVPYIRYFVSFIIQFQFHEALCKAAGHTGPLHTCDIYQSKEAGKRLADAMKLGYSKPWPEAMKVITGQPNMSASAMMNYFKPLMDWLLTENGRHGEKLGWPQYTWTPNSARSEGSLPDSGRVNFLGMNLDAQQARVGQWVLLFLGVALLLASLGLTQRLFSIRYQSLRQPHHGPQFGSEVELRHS
Outline: (§1)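 Rabbit lung ACE (0.1 unit/mL final) in Tris-maleate buffer pH 7 (100 mM Tris, 50 mM NaCl, 10^-5 M ZnSO4). Analogue (final 0.5, 5 or 50 µM) preincubated with enzyme 30 min at 37 °C. NAcSD[3H]KP (tritium on lysine side chain) plus cold peptide, 5 µM final, then added for 30 min at 37 °C. Frozen at -80 °C and run on high-voltage paper electrophoresis. Residual labelled substrate radioactivity compared with t=0. Duplicates, mean of two experiments.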

[2] = target: T1, Angiotensin-converting enzyme (Oryctolagus cuniculus); assay: In vitro stability of compound (50 uM) to inhibit NAcSDKP hydrolysis by rabbit lung Angiotensin I converting enzyme after 30 minutes incubation; outline: as §1
[3] = target: T1, Angiotensin-converting enzyme (Oryctolagus cuniculus); assay: In vitro stability of compound (51 uM) to inhibit NAcSDKP hydrolysis by rabbit lung Angiotensin I converting enzyme after 30 minutes incubation; outline: as §1
[4] = target: T1, Angiotensin-converting enzyme (Oryctolagus cuniculus); assay: In vitro stability of compound toward enzymatic degradation by rabbit lung Angiotensin I converting enzyme after 24 hr incubation
Outline: (§2)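 Degradation assay: rabbit lung ACE preincubated 30 min at 37 °C in Tris-maleate pH 7 (100 mM Tris, 50 mM NaCl, 10^-5 M ZnSO4). Peptide then added at 50 µM final with enzyme at 0.1 unit/mL, 37 °C for 30 min or 24 h. Stopped with 1% TFA, then RP-HPLC at 215 nm. Residual intact peptide read from peak area against t=0 and a 5-50 calibration curve. Mean of two experiments in triplicate.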

[5] = target: T1, Angiotensin-converting enzyme (Oryctolagus cuniculus); assay: In vitro stability of compound toward enzymatic degradation by rabbit lung Angiotensin I converting enzyme after 30 minutes incubation; outline: as §2
[6] = target: T1, Angiotensin-converting enzyme (Oryctolagus cuniculus); assay: In vitro stability of compound (5 uM) to inhibit NAcSDKP hydrolysis by rabbit lung Angiotensin I converting enzyme after 30 minutes incubation; outline: as §1

| Structure (SMILES) | Residual peptide [1] | Residual peptide [2] | Residual peptide [3] | Residual peptide [4] | Residual peptide [5] | Residual peptide [6] |
| --- | --- | --- | --- | --- | --- | --- |
| CC(=O)N[C@@H](CO)CN[C@@H](CC(=O)O)C(=O)N[C@@H](CCCCN)C(=O)N1CCC[C@H]1C(=O)O | 46.9% | 46.7% | 54% | 97.6% | 99.7% |  |
| CC(=O)N[C@@H](CO)C(=O)N[C@@H](CC(=O)O)C(=O)N[C@@H](CCCCN)CN1CCC[C@H]1C(=O)O | 47.3% | 50.3% |  | 99.4% | 99.7% | 48.8% |
| CC(=O)N[C@@H](CO)C(=O)N[C@H](CN[C@@H](CCCCN)C(=O)N1CCC[C@H]1C(=O)O)CC(=O)O | 46% | 41.7% |  | 100% | 100% | 49.3% |
| CC(=O)N[C@@H](CO)C(=O)N[C@@H](CC(=O)O)C(=O)N[C@@H](CCCCN)C(=O)N1CCC[C@H]1C(N)=O (Ac-SDKP-NH2) | 46% | 49.7% |  | 96.7% | 99.9% | 50.1% |
| CC(=O)N[C@@H](CO)C(=O)N[C@@H](CC(=O)O)C(=O)N[C@@H](CCCCN)C(=O)N1CCC[C@H]1C(=O)O (Ac-SDKP-OH) |  |  |  |  | 43.6% |  |
| CC(=O)N[C@@H](CO)C(=O)N[C@@H](CC(=O)O)C(=O)N[C@@H](CCCCN)C(=O)N1CCCC1 (Ac-Ser-Asp-Lys-Pyrrolidide) |  |  |  | 0% | 36.2% |  |
